As usually defined, the IC50 is the concentration that gives 50% inhibition. What is called logD is the decadic logarithm of the distribution of all forms, ionised or not, between an organic phase and buffer at a given pH.

These results are taken from publication PMC6077846 (ChemMedChem, 2018).

The subject of data set [1] is cPLA2α. The conditions noted are these: cPLA2α inhibition; ref [19] and [20]; cited from earlier work.
Data set [2] can be described thus: Lipophilicity. Type of data set: physicochemical. The conditions noted are these: 1-octanol/sodium phosphate buffer, pH 7.4. In short, it runs like this:
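The 11C-labelled test compound was partitioned between 1-octanol and 0.15 M sodium phosphate buffer, pH 7.4. The aqueous phase left after extraction was analysed by radio-HPLC on C18 with MeOH:H2O:Et3N (92.5:7.5:0.1) at 4.0 mL/min. The result was decay-corrected and corrected for radioligand instability in the buffer.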

For data set [3], the target named is T1, cPLA2α (Mus musculus, UniProt P47713).
T1 sequence (P47713 1-748): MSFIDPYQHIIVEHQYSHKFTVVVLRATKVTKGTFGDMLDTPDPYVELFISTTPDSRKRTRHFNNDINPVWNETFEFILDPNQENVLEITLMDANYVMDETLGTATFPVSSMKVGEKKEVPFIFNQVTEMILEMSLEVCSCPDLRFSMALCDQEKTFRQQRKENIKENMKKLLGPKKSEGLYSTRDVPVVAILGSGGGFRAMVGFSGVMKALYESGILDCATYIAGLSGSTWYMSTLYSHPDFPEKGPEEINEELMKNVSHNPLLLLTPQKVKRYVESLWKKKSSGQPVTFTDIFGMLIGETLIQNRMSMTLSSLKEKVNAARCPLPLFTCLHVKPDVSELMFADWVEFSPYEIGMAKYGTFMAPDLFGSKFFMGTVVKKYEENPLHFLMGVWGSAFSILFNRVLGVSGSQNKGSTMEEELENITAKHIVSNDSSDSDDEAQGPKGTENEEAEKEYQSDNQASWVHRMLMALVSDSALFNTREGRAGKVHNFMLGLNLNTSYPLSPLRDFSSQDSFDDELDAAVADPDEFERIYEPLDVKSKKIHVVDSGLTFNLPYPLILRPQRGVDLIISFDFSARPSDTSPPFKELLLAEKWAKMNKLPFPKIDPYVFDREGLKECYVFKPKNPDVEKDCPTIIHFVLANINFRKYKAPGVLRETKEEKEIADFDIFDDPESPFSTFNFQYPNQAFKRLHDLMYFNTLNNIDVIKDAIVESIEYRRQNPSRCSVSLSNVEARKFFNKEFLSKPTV
The data set can be described thus: PET imaging in wild type mice with self-block pretreatment. The conditions noted are these: blocking agent 2 mg/kg i.v. 30 min before radioligand. In kind it is in vivo. In short, it runs like this: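 Wild-type mice under 1.5% isoflurane first received unlabelled blocking agent, 2 mg/kg i.v. via tail-vein catheter. Thirty minutes later they were given about 7.4 MBq of 11C-labelled test compound in ethanol/saline (1:9), ascorbic acid and Tween. MicroPET ran for 100 min. Brain time-activity curves were compared with baseline. Reconstruction used FORE/2D OSEM without attenuation or scatter correction.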

The nature of data set [4]: PET imaging in wild type mice, baseline radioactivity uptake. In kind it is in vivo. Conditions: i.v. injection. The gist of the method:
(§1)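 Mice under 1.5% isoflurane were given about 7.4 MBq of 11C-labelled test compound i.v. via a tail-vein catheter. Vehicle was ethanol/saline 1:9 with ascorbic acid and Tween. Dynamic microPET ran for 100 min and brain time-activity curves were plotted in SUV. Images were reconstructed by Fourier rebinning and 2D OSEM, with no attenuation or scatter correction.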

The nature of data set [5]: Distribution into cellular blood elements, rat blood. Type of data set: in vitro ADME. The conditions noted are these: absence of autologous plasma. The gist of the method: (§2)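 Carbon-11 carboxyl-labelled test compound added to freshly drawn heparin-anticoagulated blood. Blood cells were tested with and without autologous plasma, and the fraction of radioactivity bound to cells was determined. Mean ± SD, n = 3.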

Data set [6] in a line: Distribution into cellular blood elements, monkey blood. In kind it is in vitro ADME. The conditions noted are these: absence of autologous plasma. In short, it runs like this: as §2
The subject of data set [7] is P-gp/BCRP. In words: PET imaging in P-gp/BCRP dual knock-out mice. In kind it is in vivo. In short, it runs like this: as §1
The nature of data set [8]: Tissue stability in rat brain homogenate. In kind it is in vitro ADME. The conditions noted are these: room temperature, 30 min.
Data set [9] is described as follows: Stability in aqueous sodium phosphate buffer. Type of data set: physicochemical. Conditions: sodium phosphate buffer 0.15 M, pH 7.4.

Molecules are shown by their SMILES. Entries after “also recorded” stand apart in the source; their conditions may differ.

As for `CC(C)C(=O)c1cn(CC(=O)COc2ccc(Oc3ccccc3)cc2)c2ccc(C(=O)O)cc12` [[^11C]1, 3-isobutyryl-1-(2-oxo-3-(4-phenoxyphenoxy)propyl)-1H-indole-5-carboxylic acid], the half-inhibitory concentration (IC50) in [1] is 12 nM. In data set [2], this molecule had a logD of 2.1 ± 0.01. For the same molecule, the “Effect of pretreatment with non-radioactive ligand on brain time-activity curve” value in [3] is listed as “did not alter”. The “Peak radioactivity in brain” value is listed as 0.4 SUV in data set [4] and 0.5 SUV in data set [7] (P-gp/BCRP dual knock-out mice, i.v. injection). In addition, the “Bound to blood cells” value in [5] and in data set [6] was “More than 94%” each time. Moreover, in [7] (wild type vs dual knock-out mice brain uptake), the “Efflux transporter (P-gp/BCRP) substrate status” value is reported as “not efflux transporters substrates; also recorded: not a brain P-gp or BRCP efflux transporter substrate”.

For the molecule `CC(=O)c1cn(CC(=O)COc2ccc(Oc3ccc(C(F)(F)F)cc3)cc2)c2ccc(C(=O)O)cc12` [[^11C]2, 3-acetyl-1-(2-oxo-3-(4-(4-(trifluoromethyl)-phenoxy)phenoxy)propyl)-1H-indole-5-carboxylic acid], the half-maximal inhibitory concentration (IC50) in data set [1] was 10 nM. This molecule also gave a logD in [2] of 2.43 ± 0.01. Further, the “Stability in rat brain homogenate” value in data set [8] was determined as 97.5%. The molecule also returned a Stability in buffer in [9] of 98.4±0.2%.

As to `Cc1noc(-c2cn(CC(=O)COc3ccc(Oc4ccccc4)cc3)c3ccc(C(=O)O)cc23)n1` [[^11C]3, 3-(3-methyl-1,2,4-oxadiazol-5-yl)-1-(2-oxo-3-(4-phenoxyphenoxy)propyl)-1H-indole-5-carboxylic acid], in data set [1], the IC50 was 6.1 nM. In [2], this molecule came in with a logD of 2.07 ± 0.02. The molecule further came in with a Stability in buffer in data set [9] of 99.7±0.2%.

As to `CCCCCCCCc1ccc(OCC(=O)Cn2cc(-c3nc(C)no3)c3cc(C(=O)O)ccc32)cc1` [[^11C]4, 3-(3-methyl-1,2,4-oxadiazol-5-yl)-1-(3-(4-octylphenoxy)-2-oxopropyl)-1H-indole-5-carboxylic acid], the logD in data set [2] was determined as 1.94 ± 0.15. Further, the “Stability in rat brain homogenate” value in data set [8] stood at 104%. The Stability in buffer in [9] stood at 80.3±3.4%.
